Columns and labels:
[1] = biological target: T1, Neh1‐ΔLZIP (Homo sapiens, UniProt Q16236); type: binding; conditions: 0.750 mM compound 2, ARE DNA 0.10, 0.20, 0.30 mM, 50 μM protein
T1 sequence (Q16236 445-523): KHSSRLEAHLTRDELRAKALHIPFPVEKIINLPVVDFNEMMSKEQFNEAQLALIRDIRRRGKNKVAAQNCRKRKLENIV

[2] = biological target: T2, Neh1 (residues 445–523, Neh1‐ΔLZIP) domain of NRF2 (Homo sapiens, UniProt Q16236); assay: 1H-15N HSQC small-molecule titration; type: binding
T2 sequence (Q16236 445-523): T1 sequence (Q16236 445-523)
Procedure, shortened: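 15N-labelled human NRF2 residues 445–523 were expressed in E. coli BL21(DE3) with TEV-cleaved MBP/His tags and used at 50 μM in 50 mM sodium phosphate pH 6.5, 150 mM NaCl, 1 mM DTT. Test compound (50 mM DMSO-d6 stock) was titrated to final 0.250, 0.750, 1.5 and 2.0 mM, with 1H-15N HSQC at each step. Combined 1HN/15N CSPs were fitted per residue by nonlinear least squares for KD.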

Kd ([2]; KD, from CSP values using equation (1), average over R499, D500, R503): 1.7 ± 0.1 mM
chemical shift change of side chain amide nitrogen Nδ2 of N482, measured value ([2]; at approximately 50–60 % protein fraction bound): 0.64 ppm
CSP, backbone amide of N482 ([2]; upon addition of compound 2): 0.04 ppm
Structure (SMILES): O=C(O)COc1ccc(-c2ccccc2)cc1Br [Compound 2, 2‐((3‐bromo‐[1,1’‐biphenyl]‐4‐yl)oxy)acetic acid]
replacement of compound by ARE DNA (competition) [1]: final spectrum which is very close to the spectrum of Neh1‐ΔLZIP bound to ARE

From publication PMC9293343 (Chemmedchem, 2021)
